Experimental data gathered from unrelated publications.
Lines come from different studies, so protocols differ.
Observed: cell growth or viability

| SMILES | cell line | technique | tested at | time | endpoint | value |
| --- | --- | --- | --- | --- | --- | --- |
| COc1cc(C)cc2oc(-c3ccc(Br)cc3)cc(=O)c12 | HS27 | MTT |  | 24 h | CC50 | > 200 µM |
| CC1(C)OC[C@@]2(C)[C@H]3CC[C@@H]4CN(Cc5cccs5)[C@@H](C5=CCOC5=O)C[C@H]4[C@]3(C)CC[C@H]2O1 | MRC5 | ATP luminescence | 25 µM | 72 h | cell death | -0.9% |
| CC(C)(C)CC(C)(C)Nc1c(-c2ccccc2)nc2ncccn12 | MDA-MB-231 | MTT | 25 µM | 48 h | viability | 58.2% |
| COc1cc(OC)c2c(=O)cc(-c3ccc(Br)cc3)oc2c1 | HS27 | MTT |  | 24 h | CC50 | > 200 µM |
| CC(C)(C)CC(C)(C)Nc1c(-c2cccc(C#N)c2)nc2ncccn12 | MDA-MB-231 | MTT | 25 µM | 48 h | viability | 75.8% |
| COc1ccc(S(=O)(=O)ON=C2C=C(C)C(=O)C(C)=C2)cc1 | MDA-MB-231 |  |  |  | CC50 | 1.03 µM |
| COc1cc(OC)c2c(=O)cc(-c3ccc(C(F)(F)F)cc3)oc2c1 | HS27 | MTT |  | 24 h | CC50 | > 200 µM |
| C[C@]1(CO)[C@H]2CC[C@@H]3CN(Cc4ccco4)[C@@H](C4=CCOC4=O)C[C@H]3[C@]2(C)CC[C@H]1O | MRC5 | ATP luminescence | 25 µM | 72 h | cell death | -0.1% |
| COc1cc2ccc(=O)oc2cc1OC | MRC5 | MTT |  | 24 h | IC50 | > 100 µM |
| COc1cccc2c1C(=O)c1c(O)c3c(c(O)c1C2=O)C[C@@](O)(C(=O)CO)C[C@@H]3O[C@H]1C[C@H](N)[C@H](O)[C@H](C)O1 | MDA-MB-231 | MTT | 25 µM | 48 h | viability | 33.8% |
| Cc1cn([C@@H]2C[C@H](O)[C@@H](CNC(=O)Nc3ccc(-c4ccccc4)cc3)O2)c(=O)[nH]c1=O | MRC5 |  |  |  | CC50 | > 50 µM |
| CCCCN1C[C@H]2CC[C@@H]3[C@]4(C)COC(C)(C)O[C@@H]4CC[C@@]3(C)[C@@H]2C[C@@H]1C1=CCOC1=O | MRC5 | ATP luminescence | 25 µM | 72 h | cell death | 33.7% |
